{"data": "Published values gathered from unrelated publications", "target": "Tyrosine-protein kinase Fyn (FYN, Homo sapiens, UniProt P06241)", "note": "Lines come from different studies, so protocols differ."}
{"SMILES": "CC(C)(C)c1nc2c(s1)c1nc(N)ncc1c1ccc(NS(=O)(=O)c3c(F)cccc3F)c(F)c12", "assay": "enzyme activity, inhibitor, radiometric", "conditions": "1 µM", "endpoint": "remaining activity", "result": "97%"}
{"SMILES": "CNCc1ccc(-c2cc(-c3nc(-c4ccc(S(=O)(=O)C(C)C)cc4)cnc3N)on2)cc1", "assay": "enzyme activity, inhibitor", "conditions": "2 µM", "endpoint": "inhibition", "result": "27%"}
{"SMILES": "CNC(=O)c1cc(Oc2ccc(NC(=O)Nc3ccc(Cl)c(C(F)(F)F)c3)cc2)ccn1", "assay": "enzyme activity, inhibitor", "conditions": "10 µM", "endpoint": "inhibition", "result": "44%"}
{"SMILES": "Cc1sc(C(=O)NC2COC2)cc1-n1cc(NC(=O)Nc2c(F)cccc2Cl)cn1", "assay": "enzyme activity, inhibitor", "conditions": "10 µM", "endpoint": "remaining activity", "result": "99.8%"}
{"SMILES": "O=c1c2ccccc2[nH]c(=S)n1CCN1CCC(=C(c2ccc(F)cc2)c2ccc(F)cc2)CC1", "assay": "enzyme activity, inhibitor", "conditions": "0.5 µM", "endpoint": "remaining activity", "result": "102%"}
{"SMILES": "COc1ccc2c(O[C@@H]3C[C@H]4C(=O)N[C@]5(C(=O)O)CC5/C=C\\CCCCC[C@H](NC(=O)OC5CCCC5)C(=O)N4C3)cc(-c3csc(NC(=O)C(C)C)n3)nc2c1C (stereo partly shown)", "assay": "cell-free assay, competition with immobilised ligand", "conditions": "1 µM", "endpoint": "remaining binding", "result": "100%"}
{"SMILES": "COc1cc(Nc2c(C#N)cnc3cc(OCCCN4CCN(C)CC4)c(OC)cc23)c(Cl)cc1Cl", "assay": "cell-free assay", "conditions": "0.5 µM", "endpoint": "remaining signal", "result": "29.4%"}
{"SMILES": "CC(=O)c1c(NS(C)(=O)=O)c2cc(-c3ccc(Cl)cc3)c(-c3ccc(Cl)cc3Cl)nc2n(C)c1=O", "assay": "cell-free assay, competition with immobilised ligand", "conditions": "1 µM", "endpoint": "remaining binding", "result": "92%"}
{"SMILES": "CCN(CC)CCNC(=O)c1c(C)[nH]c(/C=C2\\C(=O)Nc3ccc(F)cc32)c1C", "assay": "enzyme activity, inhibitor", "conditions": "0.3 µM", "endpoint": "inhibition", "result": "35%"}
{"SMILES": "CNC(=O)Nc1ccc2c(c1)[C@@]1(CC2)OC(=O)N(CC(=O)N(Cc2ccc(F)cc2)[C@@H](C)C(F)(F)F)C1=O", "assay": "cell-free assay, competition with immobilised ligand", "conditions": "1 µM", "endpoint": "remaining binding", "result": "79%"}
{"SMILES": "Nc1ncnc2occ(-c3ccc(NC(=O)Nc4cc(C(F)(F)F)ccc4F)cc3)c12", "assay": "enzyme activity, inhibitor", "conditions": "20 µM", "endpoint": "remaining activity", "result": "2.8%"}
{"SMILES": "CNC(=O)Nc1ccc2c(c1)CC[C@@]21OC(=O)N(CC(=O)N(Cc2ccc(F)cc2)[C@@H](C)C(F)(F)F)C1=O", "assay": "cell-free assay, competition with immobilised ligand", "conditions": "1 µM", "endpoint": "remaining binding", "result": "100%"}
{"SMILES": "Cc1ccc(C(=O)Nc2ccc(CN3CCN(C)CC3)c(C(F)(F)F)c2)cc1C#Cc1cnc2cccnn12", "assay": "enzyme activity, inhibitor", "conditions": "23.5 nM", "endpoint": "remaining activity", "result": "28%"}
{"SMILES": "COc1cc(Cl)c(C(=O)N[C@@H](CN[C@H]2CC[C@@H](N)CC2)Cc2ccc(C#N)cc2)cc1-c1ccc(CN[C@H](C)c2ccc(C)cc2)o1", "assay": "enzyme activity, inhibitor", "conditions": "1 µM", "endpoint": "remaining activity", "result": "104%"}
{"SMILES": "O=c1cc(-c2cccc3c2Sc2ccccc2S3)oc(N2CCOCC2)c1", "assay": "enzyme activity, inhibitor", "conditions": "0.5 µM", "endpoint": "remaining activity", "result": "88.6%"}
{"SMILES": "CN(C(=O)c1ccccc1)c1cc(N(C)c2ccc3c(c2)CCc2ccc(C(=O)NCCN4CCOCC4)cc2C3=O)ccc1F", "assay": "cell-free assay, competition with immobilised ligand", "conditions": "1 µM", "endpoint": "remaining binding", "result": "61%"}
{"SMILES": "CNC(=O)c1cc2c(Oc3ccc(NC(=O)C4(C(=O)Nc5ccc(F)cc5)CC4)cc3)ccnc2cc1OC", "assay": "enzyme activity, inhibitor, radiometric", "conditions": "1 µM", "endpoint": "inhibition", "result": "72%"}
{"SMILES": "C[S+]([O-])c1ccc(-c2nc(-c3ccncc3)c(-c3ccc(F)cc3)[nH]2)cc1 (stereo not shown)", "assay": "cell-free assay", "conditions": "0.5 µM", "endpoint": "remaining signal", "result": "89.8%"}
{"SMILES": "CCN(CC)c1ccc(C2=NNC(=O)CC2C)cc1[N+](=O)[O-] (stereo not shown)", "assay": "enzyme activity, inhibitor", "conditions": "10 µM", "endpoint": "remaining activity", "result": "110%"}
{"SMILES": "CCOC(=O)c1cc2cc(-c3cc(C(=O)NCc4ccc(C(=O)O)cc4)nn3C)ccc2[nH]1", "assay": "cell-free assay, competition with immobilised ligand", "conditions": "0.1 µM", "endpoint": "remaining binding", "result": "100%"}
{"SMILES": "O=C(Nc1cnn(-c2csc(C(=O)NC3COC3)c2)c1)Nc1c(F)cccc1Cl", "assay": "enzyme activity, inhibitor", "conditions": "5 µM", "endpoint": "remaining activity", "result": "90.3%"}
{"SMILES": "C#Cc1cccc(Nc2ncnc3cc(OCCOC)c(OCCOC)cc23)c1", "assay": "cell-free assay", "conditions": "0.5 µM", "endpoint": "remaining signal", "result": "94.7%"}
{"SMILES": "CCc1ccccc1C(=O)Nc1n[nH]c2c(C)c(F)c(C3C(C#N)=C(C)N(C)C(C)=C3C#N)cc12", "assay": "cell-free assay, competition with immobilised ligand", "conditions": "1 µM", "endpoint": "remaining binding", "result": "100%"}
{"SMILES": "c1nc2c(Nc3ccc4c(c3)OCCO4)nc(Nc3ccc4c(c3)OCCO4)nc2[nH]1", "assay": "enzyme activity, inhibitor", "conditions": "10 µM", "endpoint": "activity vs control", "result": "8.7%"}
{"SMILES": "c1ccc(CNc2nc(N3CCOc4ccccc43)nc3c2CCCC3)cc1", "assay": "target engagement in cells, inhibitor, chemoproteomics", "conditions": "20 mM", "endpoint": "inhibition", "result": "-18%"}
{"SMILES": "N#CCCc1ccc2c(c1)-c1[nH]c3ccc([N+](=O)[O-])cc3c1CC(=O)N2", "assay": "cell-free assay", "conditions": "0.5 µM", "endpoint": "remaining signal", "result": "52.2%"}
{"SMILES": "COc1cc2ncnc(Nc3ccc(Oc4ccccc4)cc3C)c2cc1OC", "assay": "enzyme activity, inhibitor", "conditions": "1 µM", "endpoint": "inhibition", "result": "83%"}
{"SMILES": "CCCS(=O)(=O)Nc1ccc(F)c(C(=O)c2c[nH]c3ncc(-c4ccc(Cl)cc4)cc23)c1F", "assay": "enzyme activity, inhibitor", "conditions": "1 µM", "endpoint": "inhibition", "result": "< 20%"}
{"SMILES": "Cn1cnc(Br)c1C1=CN(c2ncnc3[nH]cnc23)CCS1", "assay": "enzyme activity, inhibitor, radiometric", "conditions": "50 nM", "endpoint": "inhibition", "result": "21.6%"}
{"SMILES": "CC(=O)Nc1c(C(C)=O)c(=O)n(C)c2nc(-c3ccc(Cl)cc3Cl)c(-c3ccc(Cl)cc3)cc12", "assay": "cell-free assay, competition with immobilised ligand", "conditions": "1 µM", "endpoint": "remaining binding", "result": "100%"}
{"SMILES": "CC(C)c1ccc(NC(=O)c2cccs2)c(-c2nc3ccccc3[nH]c2=O)c1", "assay": "enzyme activity, inhibitor", "conditions": "1 µM", "endpoint": "activity vs control", "result": "103%"}
